Calls of active or inactive are those of the source. The rule behind the calls is not given here.
Tests used:
Escherichia coli [1] = test: Inhibition of NDM1 in Escherichia coli isolate Ah8.73 assessed as potentiation of imipenem-induced antibacterial activity by measuring imipenem MIC at 100 mg/L after 18 to 20 hrs by broth microdilution assay (reference value: 16 mg/L)
Bacteria [2] = test: Binding affinity to bacterial NDM-1 expressed in Escherichia coli BL21(DE3) assessed as intrinsic tryptophan fluorescence quenching up to 32 uM after 30 mins by luminescence spectrometric method relative to control
Summary of the method: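 NDM-1 at 2 μM final in 50 mM HEPES pH 7.5 mixed with compound at 4–32 μM, incubated 30 min. Emission scanned 300–400 nm with excitation at 280 nm. Relative tryptophan fluorescence read at 348 nm, with buffer set to 0% and inhibitor-free NDM-1 to 100%. Control run with 2 μM L-tryptophan in place of enzyme.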

[3] = molecular target: Carbonic anhydrase 2 (Homo sapiens) (UniProt P00918); test: Inhibition of human carbonic anhydrase 2 at 10 uM using p-nitrophenyl acetate as substrate preincubated for 10 mins followed by substrate addition measured for 15 mins
Summary of the method: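 hCAII (100 nM) in 50 mM HEPES pH 8.0 pre-incubated with inhibitor for 10 min at 30 °C. p-Nitrophenyl acetate (500 μM) then added and absorbance at 405 nm followed 15 min. Activity relative to no-inhibitor wells, with 50 μM benzene sulfonamide as 0%. Run in triplicate.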

[4] = Fluorescence quenching activity assessed as reduction in tryptophan fluorescence up to 32 uM after 30 mins by luminescence spectrometric method; set-up: scale not given: the % may be the effect or the level left
Summary of the method: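 NDM-1 (2 μM final) in 50 mM HEPES pH 7.5 with compound at 4–32 μM for 30 min. Excitation 280 nm, emission scanned 300–400 nm, intensity taken at 348 nm. Scaled with buffer as 0% and inhibitor-free enzyme as 100%. Free L-tryptophan (2 μM) run as control.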

Klebsiella pneumoniae [5] = test: Effect on growth of Klebsiella pneumoniae isolate Pd1.50 at 100 mg/L after 18 to 20 hrs by broth microdilution assay
Summary of the method: (§1)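 Mueller-Hinton broth microdilution per CLSI, triplicate. blaNDM-1 clinical isolates grown from OD600 0.1 to 0.224 (~1–2 × 10^8 CFU/mL), diluted 3 μL into 4997 μL MH, and 100 μL added to 100 μL of compound (100 mg/L) alone. Incubated 37 °C for 18–20 h, then scored for growth.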

Klebsiella pneumoniae [6] = test: Effect on growth of Klebsiella pneumoniae isolate Pd1.48 at 100 mg/L after 18 to 20 hrs by broth microdilution assay; summary of the method: as §1
Escherichia coli [7] = test: Inhibition of NDM1 in Escherichia coli isolate Ch8.68 assessed as potentiation of imipenem-induced antibacterial activity by measuring imipenem MIC at 100 mg/L after 18 to 20 hrs by broth microdilution assay (reference value: 16 mg/L)
Bacteria [8] = test: Inhibition of bacterial MBP-fused NDM1 expressed in Escherichia coli BL21(DE3) ausing fluorocillin as substrate preincubated for 20 mins followed by substrate addition measured at 1 sec time interval for 25 mins in presence of ZnSO4 by fluorescence assay
Klebsiella pneumoniae [9] = test: Effect on growth of Klebsiella pneumoniae isolate Cm1.62 at 100 mg/L after 18 to 20 hrs by broth microdilution assay; summary of the method: as §1
Escherichia coli [10] = test: Effect on growth of Escherichia coli isolate Ch8.69 at 100 mg/L after 18 to 20 hrs by broth microdilution assay; summary of the method: as §1
[11] = Inhibition of bacterial MBP-fused NDM1 expressed in Escherichia coli BL21(DE3) ausing fluorocillin as substrate preincubated for 20 mins followed by substrate addition measured at 1 sec time interval for 25 mins by fluorescence assay; set-up: species or system Bacteria
Summary of the method: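 NDM-1 pre-incubated 20 min with inhibitor (final 100 μM to 1 nM) in 50 mM HEPES pH 7.0 with 2 mM CHAPS. Reaction started with fluorocillin (final 87 nM, below KM), NDM-1 final 25 pM. Fluorescence read at λex/em 495/525 nm, 10 reads over ~25 min.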

Bacteria [12] = test: Binding affinity to bacterial CoCoNDM-1 expressed in Escherichia coli BL21(DE3) assessed as metal stripping at 1 to 2 equiv after 30 mins by UV-Visible spectroscopic method
Summary of the method: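 Apo-NDM-1 at 300 μM in 50 mM HEPES, 150 mM NaCl, pH 6.8, loaded with 2 molar equiv CoCl2. […] Absorbance read 300–700 nm at 25 °C as difference spectra against buffer blank, normalized at 700 nm.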

Escherichia coli [13] = test: Effect on growth of Escherichia coli isolate Ch8.68 at 100 mg/L after 18 to 20 hrs by broth microdilution assay; summary of the method: as §1
Escherichia coli [14] = test: Inhibition of NDM1 in Escherichia coli isolate Ch8.70 assessed as potentiation of imipenem-induced antibacterial activity by measuring imipenem MIC at 100 mg/L after 18 to 20 hrs by broth microdilution assay (reference value: 16 mg/L)
[15] = molecular target: Macrophage metalloelastase (Homo sapiens) (UniProt P39900); test: Inhibition of human MMP12 (Phe99 to Leu271 residues) expressed in Escherichia coli at 10 uM using Mca-Pro-LeuGly-Leu-Dpa-Ala-Arg-NH2.AcOH as substrate preincubated for 30 mins followed by substrate addition measured after 20 mins by fluorescence assay relative to control
Chain of Macrophage metalloelastase (Homo sapiens) (P39900 106-470 limits assumed): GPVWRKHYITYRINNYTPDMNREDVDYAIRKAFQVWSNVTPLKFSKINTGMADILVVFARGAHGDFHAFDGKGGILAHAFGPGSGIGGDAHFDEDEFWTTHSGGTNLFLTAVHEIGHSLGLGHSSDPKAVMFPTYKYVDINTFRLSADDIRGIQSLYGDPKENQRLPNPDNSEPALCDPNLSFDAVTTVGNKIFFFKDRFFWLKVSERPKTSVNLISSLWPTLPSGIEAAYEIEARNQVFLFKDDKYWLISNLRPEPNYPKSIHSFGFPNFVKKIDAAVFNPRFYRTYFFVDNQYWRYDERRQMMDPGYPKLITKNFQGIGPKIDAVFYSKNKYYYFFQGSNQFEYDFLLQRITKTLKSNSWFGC
Summary of the method: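 Human recombinant MMP-2 (1.16 U/well) or MMP-12 (0.007 U/well) in 50 mM HEPES, 10 mM CaCl2, 0.05% Brij-35, pH 7.5. Enzyme and inhibitor pre-incubated 30 min at 37 °C, then OmniMMP fluorogenic substrate (4 μM) added. Fluorescence rise followed 20 min at ex/em 320/400 nm. Activity relative to no-inhibitor wells, with 200 μM NSA as 0%. Run in triplicate.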

Escherichia coli [16] = test: Effect on growth of Escherichia coli isolate Ah8.75 at 100 mg/L after 18 to 20 hrs by broth microdilution assay; summary of the method: as §1
Klebsiella pneumoniae [17] = test: Effect on growth of Klebsiella pneumoniae isolate Pd1.55 at 100 mg/L after 18 to 20 hrs by broth microdilution assay; summary of the method: as §1

Nc1cccc(-c2cc(C(=O)O)nc(C(=O)O)c2)c1
MIC (Escherichia coli [1]): 0.5 µg/mL | Activity (Bacteria [2]): 50 to 60% | inhibition [3]: inactive | Activity [4]: 50% | Activity (Klebsiella pneumoniae [5]): Non-Toxic | Activity (Klebsiella pneumoniae [6]): Non-Toxic | MIC (Escherichia coli [7]): 1 µg/mL | inhibition (Bacteria [8]): Active | Activity (Klebsiella pneumoniae [9]): Non-Toxic | Activity (Escherichia coli [10]): Non-Toxic | IC50 [11]: 80 nM | Activity (Bacteria [12]): Active | Activity (Escherichia coli [13]): Non-Toxic | MIC (Escherichia coli [14]): 0.5 µg/mL | inhibition [15]: 48% | Activity (Escherichia coli [16]): Non-Toxic | Activity (Klebsiella pneumoniae [17]): Non-Toxic
